Assay results as given in ChEMBL document CHEMBL3856249 (J Med Chem, 2016).

Tests used:
[1] = Half life in Beagle dog at 1 mg/kg, iv or 5 mg/kg, po; format: ADME, organism-based, Canis lupus familiaris; details: in vivo
Outline: (§1)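 Male Beagle dogs, 1 mg/kg i.v. and 5 mg/kg p.o., vehicle 20% HP-β-CD + HCl solution at pH 4; values are individual animals (two dogs) or mean of three animals ± SD.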

[2] = Tmax in Beagle dog at 1 mg/kg, iv or 5 mg/kg, po; format: ADME, organism-based, Canis lupus familiaris; details: in vivo
Outline: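 Male Beagle dogs given 5 mg/kg orally and 1 mg/kg intravenously, formulated in 20% HP-β-CD + HCl solution at pH 4. Tmax reported as mean ± SD of three animals.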

[3] = AUC (0 to infinity) in Beagle dog at 1 mg/kg, iv or 5 mg/kg, po; format: ADME, organism-based, Canis lupus familiaris; details: in vivo; outline: as §1
[4] = Oral bioavailability in Beagle dog at 5 mg/kg; format: ADME, organism-based, Canis lupus familiaris; details: in vivo; outline: as §1
[5] = Metabolic stability in rat liver microsomes assessed as compound metabolized at 5 uM measured after 15 mins; format: ADME; details: read-out: Drug metabolism
Outline: (§2)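 Human or rat liver microsomes incubated with compound at 5 μM for 15 min; read-out is % of parent metabolized; means of at least two experiments.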

[6] = Cmax in Beagle dog at 1 mg/kg, iv or 5 mg/kg, po; format: ADME, organism-based, Canis lupus familiaris; details: in vivo; outline: as §1
[7] = Lipophilicity, log P of the compound; format: physicochemical; details: octanol/water
[8] = Ratio of drug level in brain to plasma of Swiss mouse at 10 mg/kg, sc measured after 1 hr; format: ADME, organism-based; details: brain and plasma, read-out: BPR
Outline: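 Swiss mice, single 10 mg/kg s.c. dose in 20% HP-β-CD + HCl solution at pH 4; brain/plasma ratio taken 1 h post-dose.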

[9] = Apparent permeability across apical to basolateral side over basolateral to apical side in pig LLC-PK1 cells at 1 uM measured after 120 mins; format: ADME, cell-based, Sus scrofa
[10] = Clearance in Sprague-Dawley rat at […], iv or 10 mg/kg, po; format: ADME, organism-based; details: in vivo
[11] = Metabolic stability in human liver microsomes assessed as compound metabolized at 5 uM measured after 15 mins; format: ADME; details: read-out: Drug metabolism; outline: as §2
[12] = Tmax in Sprague-Dawley rat at […], iv or 10 mg/kg, po; format: ADME, organism-based; details: in vivo
[13] = Elimination half life in Sprague-Dawley rat at […], iv or 10 mg/kg, po; format: ADME, organism-based; details: in vivo, read-out: beta t1/2 (converted)
[14] = Clearance in Beagle dog at 1 mg/kg, iv or 5 mg/kg, po; format: ADME, organism-based, Canis lupus familiaris; details: in vivo; outline: as §1
[15] = Cmax in Sprague-Dawley rat at […], iv or 10 mg/kg, po; format: ADME, organism-based; details: in vivo
[16] = Oral bioavailability in Sprague-Dawley rat at 10 mg/kg; format: ADME, organism-based; details: in vivo
[17] = AUC (0 to infinity) in Sprague-Dawley rat at […], iv or 10 mg/kg, po; format: ADME, organism-based; details: in vivo
[18] = Dissociation constant, pKa of the compound; format: physicochemical

SMILES | metabolised at […], 5 µM [5] | metabolised at […], 5 µM [11] | also measured
FC(F)(F)c1c(N2CCC(c3ccccc3)CC2)ccn2c(CC3CC3)nnc12 | 25% |  | half-life [1]: 66 to 108 min; Tmax [2]: 30 min; AUC(0-inf) [3]: 531 to 957 ng·h/mL; bioavailability [4]: 18 to 33%; Cmax [6]: 218 to 472 ng/mL; logP [7]: 4.4; Kp at 1 h [8]: 1.4; Papp at 2 h, 1 µM [9]: 12 ×10⁻⁶ cm/s; clearance [10]: 31 to 37 mL/min/kg
Fc1ccc([C@H]2CC[C@@H](NCc3ccn4c(CC5CC5)nnc4c3C(F)(F)F)CC2)c(F)c1 | 84% | 81% | 
CC1(c2ccccc2)CCCN(Cc2ccn3c(CC4CC4)nnc3c2C(F)(F)F)C1 (centres undefined) | 99% | 97% | 
Fc1cccc(F)c1C1CCN(Cc2ccn3c(CC4CC4)nnc3c2C(F)(F)F)CC1 | 75% | 5% | 
Fc1ccccc1C1CCN(Cc2ccn3c(CC4CC4)nnc3c2C(F)(F)F)CC1 | 85% | 8% | 
FC(F)(F)c1c(CN2CCC(F)(c3ccccc3)CC2)ccn2c(CC3CC3)nnc12 | 78% | 24% | 
Fc1ccc(N2CCN(Cc3ccn4c(CC5CC5)nnc4c3C(F)(F)F)CC2)c(F)c1 | 29% | 7% | half-life [1]: 420 to 540 min; Tmax [2]: 30 min; Tmax [12]: 300 min; half-life [13]: 180 min; clearance [14]: 4 to 6 mL/min/kg; Cmax [15]: 980 ng/mL; AUC(0-inf) [3]: 3960 to 9860 ng·h/mL; bioavailability [4]: 18 to 44%; Cmax [6]: 459 to 1400 ng/mL; logP [7]: 4.2; Kp at 1 h [8]: 2.1; bioavailability [16]: 100%; Papp at 2 h, 1 µM [9]: 22 ×10⁻⁶ cm/s; AUC(0-inf) [17]: 11300 ng·h/mL; pKa [18]: 5; clearance [10]: 16 mL/min/kg
COC1(c2ccccc2)CCN(Cc2ccn3c(CC4CC4)nnc3c2C(F)(F)F)CC1 | 98% | 69% | 
Fc1ccc(COC2CCN(Cc3ccn4c(CC5CC5)nnc4c3C(F)(F)F)CC2)c(F)c1 | 96% | 67% | 
FC(F)(F)c1c(CN2CCCC(c3ccccc3)C2)ccn2c(CC3CC3)nnc12 (centres undefined) | 98% | 51% | 
Fc1ccc(C2CCN(Cc3ccn4c(CC5CC5)nnc4c3C(F)(F)F)CC2)c(F)c1 | 9% | 6% | 
Fc1ccc([C@H]2CC[C@H](NCc3ccn4c(CC5CC5)nnc4c3C(F)(F)F)CC2)c(F)c1 | 34% | 33% | 
FC(F)(F)c1c(CN2CCC(c3ccccc3Cl)CC2)ccn2c(CC3CC3)nnc12 | 90% | 13% | 
FC(F)(F)c1c(CN2CCC(c3ccccc3)(C(F)(F)F)CC2)ccn2c(CC3CC3)nnc12 | 98% | 35% | 
FC(F)(F)c1c(CN2CCN(c3ccc(Cl)cc3Cl)CC2)ccn2c(CC3CC3)nnc12 | 9% | 1% | 
Fc1ccc(OC2CCN(Cc3ccn4c(CC5CC5)nnc4c3C(F)(F)F)CC2)c(F)c1 | 57% | 25% | 
Fc1cccc(F)c1N1CCN(Cc2ccn3c(CC4CC4)nnc3c2C(F)(F)F)CC1 | 99% | 55% | 
Fc1ccc(N2CCCN(Cc3ccn4c(CC5CC5)nnc4c3C(F)(F)F)CC2)c(F)c1 | 99% | 91% | 
CCCCn1ccc(N2CCC(c3ccccc3)CC2)c(Cl)c1=O [JNJ-40411813] | 53% | 23% | Tmax [2]: 30 min; Tmax [12]: 30 min; bioavailability [4]: 20%; Cmax [6]: 373 ng/mL; logP [7]: 4.6; Kp at 1 h [8]: 1; pKa [18]: < 2
